Assay outcomes from PubChem.
The list is not random: actives were taken first. Their share in the collection is about 1.9%.
PP1 counter – PP1-alpha (human) inhibition in PP5 counter-screen; P62136; purified PP1alpha, OMFP fluorescence; AID 2235; 320,000 tested, 0.9% active; inhibition, % at 6.7 µM;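 active = inhibition above the mean inhibition of all tested compounds plus 3 SD, computed separately for each screening campaign, cut at about 15% in these data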
PP5 primary – inhibitors of human protein phosphatase 5 (PP5); purified PP5c, OMFP substrate fluorescence; 320,000 tested, 0.18% active; AID 1987; inhibition, % at 6.7 µM; P53041;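 active = inhibition above the campaign's mean inhibition across all tested compounds plus 3 SD, cut at about 9.5% in these data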;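 also: 0% = DMSO only and 100% = 100 µM cantharidin control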
Target sequence (P53041 whole entry, looked up): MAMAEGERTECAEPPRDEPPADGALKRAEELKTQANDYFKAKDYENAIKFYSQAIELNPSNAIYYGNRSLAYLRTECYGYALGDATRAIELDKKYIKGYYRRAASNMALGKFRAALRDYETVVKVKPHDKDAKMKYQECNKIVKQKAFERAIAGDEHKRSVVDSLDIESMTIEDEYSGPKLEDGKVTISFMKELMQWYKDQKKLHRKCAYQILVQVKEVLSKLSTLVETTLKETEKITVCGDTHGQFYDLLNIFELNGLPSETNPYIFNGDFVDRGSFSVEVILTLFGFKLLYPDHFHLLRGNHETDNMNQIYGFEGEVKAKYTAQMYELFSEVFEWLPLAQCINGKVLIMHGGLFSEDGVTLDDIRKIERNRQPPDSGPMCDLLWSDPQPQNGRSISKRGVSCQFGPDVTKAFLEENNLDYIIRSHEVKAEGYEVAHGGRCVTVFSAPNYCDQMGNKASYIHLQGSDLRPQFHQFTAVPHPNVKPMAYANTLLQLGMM
NS3 helicase inh – blocks Hepatitis C virus NS3 helicase unwinding; 290,000 tested, 0.56% active; NS3 helicase DNA unwinding, Cy5 molecular beacon fluorescence; inhibition, % at 10.9 µM;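 active = inhibition above the mean of all tested compounds plus 3 SD, set per campaign, cut at about 35% in these data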;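 also: 0% = DMSO wells and 100% = thioflavine S control wells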
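assay system = NS3 helicase fragment of HCV | buffer or medium = MOPS pH 6.5, MgCl2, DTT, Tween20, BSA | timing = 60 min unwinding reaction at 25 °C after ATP addition | signal = Cy5 beacon fluorescence read at start and 1 h | read-out basis = % inhibition of unwinding | control set = low DMSO, high thioflavine S at 110 µM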
HIF act – HIF pathway transcriptional activation; U2OS HRE-luciferase reporter, luminescence; normalized: DMSO 0%, desferrioxamine 100%; activation, % at 7.5 µM (by protocol); 300,000 tested, 0.32% active;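 active = mean activation of at least 10% of the iron chelator positive control signal, with at least half of replicates also reaching 10%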
DNA FID counter – displaces DNA intercalator in HCV helicase counter-screen; DNA fluorescent intercalator displacement, fluorescence; inhibition, % at 7.9 µM; 290,000 tested, 0.17% active; in the data active = inhibition above about 37%;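 also: 0% = vehicle and 100% = reference compound; higher means more ethidium bromide displaced from hairpin DNA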
PP1 inh confirm – human PP1 phosphatase inhibition, confirmation; shares compounds with PP1 counter; purified PP1alpha, OMFP substrate fluorescence; inhibition, % at 6.7 µM; 1,900 tested, 52% active; AID 2358;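 active = mean PP1 inhibition above a set limit taken from the earlier primary screen, cut at about 15% in these data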
PP5 counter – counter-screen for PP1 inhibitors: human PP5 phosphatase inhibition | purified PP5c, OMFP fluorescence | shares compounds with PP1 counter | 1,900 tested, 4% active | inhibition, % at 6.7 µM;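 active = mean PP5 inhibition over triplicate wells above about 9.5% taken from the earlier PP1 screen, limit read from the data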
An asterisk follows results filed as active; / = no result shown.

SMILES	PP1 counter	PP5 primary	NS3 helicase inh	HIF act	DNA FID counter	PP1 inh confirm	PP5 counter
O=C(Nc1cccc(-n2cnnn2)c1)c1cc(Cl)ccc1Cl	-1	2	1	0	-14	/	/
O=C(NCCO)c1ccc2nc(-c3ccco3)c(-c3ccco3)nc2c1	2	0	13	0	-1	/	/
O=C(CSc1c[nH]c2ccccc12)N1CCOCC1	-3	-1	0	0	-2	/	/
O=C(CCN1C(=O)/C(=C/C=C/c2ccccc2)SC1=S)Nc1cccnc1	20*	-1	20	1	-6	13	-2
CC(C)C[C@H](NC(=O)[C@H](Cc1ccccc1)n1c(=O)[nH]c2ccccc2c1=O)C(=O)N1CCC[C@H]1C(=O)O	-2	3	-6	0	-31	/	/
C=CCOC(=O)C1=C[C@@H](c2csc3ccccc23)C[C@@H](OCc2ccc(CO)cc2)O1	10	5	-7	1	-24	/	/
CC1CCc2c(sc(NC(=O)C(=O)NCc3ccco3)c2C#N)C1 (stereo not given)	20*	2	-2	0	-12	21*	-3
Cc1cc([N+](=O)[O-])nn1CC(=O)N/N=C/c1ccc(O)cc1O	-4	-3	-8	8	-4	/	/
CCn1c(=O)c(C(=O)Nc2ncccc2C)c(O)c2ccccc21	21*	-2	-7	0	-12	25*	-1
O=C(NCc1ccncc1)/C(=C/c1cccc([N+](=O)[O-])c1)NC(=O)c1ccccc1	-2	1	-11	0	1	/	/
O=C1C(Cc2ccccc2)Nc2ncnc(N3CCc4ccccc4C3)c2N1Cc1ccc(Br)cc1 (stereo not given)	20*	2	/	0	/	15	-1
O=C(COc1ccccc1Cl)Nc1ccc(N2CCCC2)cc1	28*	4	-22	1	-9	-2	-4
O=C(Nc1cccc(O)c1)C(Cc1ccccc1)N1C(=O)c2cccc3cccc(c23)C1=O (stereo not given)	19*	1	15	0	-12	29*	1
C#CCOCCOCCOCCNc1nc(N2CCN(C(=O)CCCCCCCCCCNC(=O)Cn3cc(CCCCCN)nn3)CC2)nc(N2CCN(C(=O)CCCCCCCCCCNC(=O)[C@H]([C@@H](C)CC)n3cc(CCCCN=C(N)N)nn3)CC2)n1	70*	3	/	/	/	55*	1
O=c1c(-c2ccccc2)c(O)c2cccc3c2n1CCC3	-5	3	0	-1	-4	/	/
CCCCOC(=O)CSc1nc(N)c(C#N)c(-c2ccc(OCC)cc2)c1C#N	-5	-2	-1	-7	0	/	/
CC(=O)N1C(=O)CC(C)N(C(C)=O)c2ccc([N+](=O)[O-])cc21 (stereo not given)	7	1	5	0	2	/	/
COc1cc(NC(=O)C2C3CCC(O3)C2C(=O)O)cc(OC)c1 (stereo not given)	76*	80*	0	-1	4	21*	30*
O=C(N/N=C/c1ccc2cccc(OCc3ccccc3)c2n1)c1ccc(Cl)cc1	24*	3	-2	1	-12	2	0
Cc1cc(C(=O)CSc2nn(-c3ccccc3)c(=S)s2)c(C)n1Cc1ccco1	20*	3	10	0	-12	15	-2
O=C(COC(=O)/C(=C/c1cccs1)c1cccs1)NC(c1ccccc1)c1ccccc1	20*	4	5	-16	-9	11	0
Fc1cccc(CCN2CCNC[C@@H]2CC2CCCCC2)c1	-3	2	/	/	/	/	/
CCOC(=O)c1ccc(NC(=O)c2ccccc2C)cc1	-4	3	-9	3	-11	/	/
Cn1c(=O)c(C(=O)NNC(=O)c2ccccc2F)c(O)c2ccccc21	18*	-1	-9	0	-31	6	-4
COC(=O)CCC(=O)OC1(C)C(=O)C2=CN(CCc3c[nH]c4ccccc34)C(c3ccc(OC)cc3)=CC2=C(Br)C1=O (stereo not given)	9	3	/	1	/	/	/
Cc1cc(C(=O)COC(=O)CC2Sc3ccccc3NC2=O)c(C)n1-c1ccc2c(c1)OCO2 (stereo not given)	11	3	-5	1	-23	/	/
C/C(C/C(C)=C1/SC(=S)NC1=O)=C1\SC(=S)NC1=O	/	/	29	/	-10	/	/
CC(=O)Nc1ccc(Nc2nc(-c3ccccc3)nc3ccccc23)cc1	7	1	-7	0	5	/	/
CCOc1ncccc1C(=O)N1CCN(S(=O)(=O)c2ccc3c(c2)OCCO3)CC1	-4	2	/	/	/	/	/
O=C(CN1CCCCCC1)NC(c1ccccc1)c1ccccc1	1	2	-13	-1	11	/	/
